Read-outs that look alike come from different tables or passages of the source.
What was measured:
[1] = tested on: E. cloacae (IMP-1); assay: Synergy assay: MIC of meropenem in combination with test compound; format: cell-based
[2] = tested on: K. pneumoniae (IMP-28); assay: as above; format: cell-based
[3] = tested on: E. coli (NDM-1); assay: as above; format: cell-based
[4] = tested on: E. coli (VIM-2); assay: as above; format: cell-based
[5] = target: T1, IMP-1 (Serratia marcescens, UniProt P52699); conditions: cited from earlier work
[6] = target: T2, NDM-1 (Klebsiella pneumoniae, UniProt C7C422); conditions: read-out: IC50 NDM-1; cited from earlier work
[7] = tested on: VIM-1; conditions: cited from earlier work
[8] = target: T2, NDM-1; assay: Enzyme inhibition assay with nitrocefin as chromogenic substrate; format: biochemical
Procedure, shortened: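 Recombinant NDM-1 (6 nM) in 50 mM HEPES pH 7.2 with 1 μM ZnSO₄ and 0.01% Triton X-100 was preincubated with a range of test compound concentrations for 15–60 min at 25 °C. Nitrocefin (10 μM, ∼2 × K_M) was then added and A492 was read at once over 30 cycles. For time 0, enzyme was added last. IC50 came from initial velocities, in three independent replicates.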

[9] = target: IMP-28 (Klebsiella oxytoca, UniProt G4WB26); assay: Enzyme inhibition assay with nitrocefin as chromogenic substrate; format: biochemical; conditions: for decrease of activity against IMP-28 relative to 8: from IC50 data of Table 2
[10] = target: T1, IMP-1; assay: as above; format: biochemical; conditions: for decrease of activity against IMP-1 relative to 8: from IC50 data of Table 2
[11] = target: VIM-2 (Escherichia coli, UniProt Q5U7L7); conditions: cited from earlier work
[12] = tested on: IMP family; conditions: cited from earlier work
[13] = test compound 0 μg/mL (meropenem alone, baseline)
[14] = mean ± SD, nitrocefin substrate

T2 sequence (C7C422 29-270, looked up, species assumed): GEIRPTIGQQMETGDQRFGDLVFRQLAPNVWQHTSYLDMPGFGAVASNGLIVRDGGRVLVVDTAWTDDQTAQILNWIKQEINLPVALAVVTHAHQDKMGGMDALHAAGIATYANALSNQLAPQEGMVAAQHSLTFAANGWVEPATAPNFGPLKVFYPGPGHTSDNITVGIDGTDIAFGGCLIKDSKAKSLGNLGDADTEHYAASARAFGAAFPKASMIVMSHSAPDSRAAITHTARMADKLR
Sequence of IMP-28 (G4WB26 20-246): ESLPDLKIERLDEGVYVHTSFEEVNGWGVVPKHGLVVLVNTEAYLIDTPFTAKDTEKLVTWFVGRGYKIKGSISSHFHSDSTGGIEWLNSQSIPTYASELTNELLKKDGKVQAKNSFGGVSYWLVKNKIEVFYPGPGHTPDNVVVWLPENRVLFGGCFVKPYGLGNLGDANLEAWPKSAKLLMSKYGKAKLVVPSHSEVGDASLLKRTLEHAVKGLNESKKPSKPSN
T1 sequence (P52699 19-246, looked up, species assumed): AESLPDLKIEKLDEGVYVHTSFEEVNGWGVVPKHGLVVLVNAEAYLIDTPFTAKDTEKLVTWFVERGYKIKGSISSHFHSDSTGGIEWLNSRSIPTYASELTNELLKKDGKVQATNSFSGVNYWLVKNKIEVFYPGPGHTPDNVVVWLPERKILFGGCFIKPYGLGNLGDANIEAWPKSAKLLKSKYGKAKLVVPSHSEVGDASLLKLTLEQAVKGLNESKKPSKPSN

For O=C(Cc1ccccc1)N[C@@H]1C(=O)N2C(C(=O)O)=C(CS[C@@H](Cc3ccccc3)C(=O)O)CS[C@H]12 [Compound 10], the “Fold reduction of MIC (meropenem)” value ([1]; test compound 128 μg/mL) was 4 (4) fold and the “meropenem MIC” value ([1]; test compound 128 μg/mL) was 4 (4) μg/mL.

In the case of O=C(O)c1cccc(C(=O)O)n1 [DPA, Dipicolinic acid, reference compound], the “meropenem MIC” value ([2]; test compound 64 μg/mL) is reported as at most 0.031 mg/L, the “meropenem MIC” value ([2]; test compound 128 μg/mL) is reported as at most 0.031 mg/L and the “meropenem MIC” value ([3]; test compound 128 μg/mL) is reported as at most 0.5 mg/L. The “meropenem MIC” value [4, 13] was 4 µg/mL, the “meropenem MIC” value ([4]; test compound 32 μg/mL) was at most 0.063 µg/mL and the “meropenem MIC” value ([4]; test compound 64 μg/mL) was at most 0.063 µg/mL. The “meropenem MIC” value ([4]; test compound 128 μg/mL) was at most 0.063 µg/mL.

For O=C(O)c1ncsc1NS(=O)(=O)c1cccnc1 [ANT431], the “inhibitory activity against IMP-1” value [5] is listed as “remain resistant”, the IC50 [6] is listed as 2.67 µM and the “inhibitory activity against VIM-1” value [7] is listed as “remain resistant”.

For O=C(Cc1ccccc1)N[C@@H]1C(=O)N2C(C(=O)O)=C(CSCCc3ccccc3)CS[C@H]12 [Compound 12], the IC50 [8] was over 100 µM and the “meropenem MIC” value [3, 13] was 64 mg/L.

With O=C(Cc1ccccc1)N[C@@H]1C(=O)N2C(C(=O)O)=C(CSC(C(=O)O)c3ccccc3)CS[C@H]12 (stereo partly drawn) [Compound 8] the “Fold reduction of MIC (meropenem)” value ([2]; test compound 32 μg/mL) was at least 64 fold, the “Fold reduction of MIC (meropenem)” value ([2]; test compound 64 μg/mL) was at least 64 fold and the “Fold reduction of MIC (meropenem)” value ([2]; test compound 128 μg/mL) was at least 64 fold.

With O=C(Cc1ccccc1)N[C@@H]1C(=O)N2C(C(=O)O)=C(CSCC(=O)c3ccccc3)CS[C@H]12 [Compound 6] the “meropenem MIC” value [3, 13] was 32 mg/L, the “Fold reduction of MIC (meropenem)” value ([1]; test compound 128 μg/mL) was 4 (4) fold and the “meropenem MIC” value ([1]; test compound 128 μg/mL) was 4 (4) μg/mL.

For O=C(Cc1ccccc1)N[C@@H]1C(=O)N2C(C(=O)O)=C(CSCc3ccccc3)CS[C@H]12 [Compound 11], the “decrease of activity against IMP-28 relative to 8” value [9] was “ca. 100 fold”, the IC50 [8] was over 100 µM and the “decrease of activity against IMP-1 relative to 8” value [10] was “ca. 100 fold”. For the same compound, the “meropenem MIC” value [3, 13] was 32 mg/L, the “Fold reduction of MIC (meropenem)” value ([4]; test compound 32 μg/mL) was 2 (2) fold and the “meropenem MIC” value ([4]; test compound 32 μg/mL) was 2 (2) μg/mL. The “Fold reduction of MIC (meropenem)” value ([4]; test compound 64 μg/mL) was 2 (2) fold, the “meropenem MIC” value ([4]; test compound 64 μg/mL) was 2 (2) μg/mL and the “meropenem MIC” value [1, 13] was 32 µg/mL.

In the case of O=C(Cc1ccccc1)N[C@H](C(=O)O)[C@@H]1N=C(C(=O)O)C(CSC(C(=O)O)c2ccccc2)CS1 (stereo partly drawn) [Compound 8H], the “IC50 IMP-28” value [9, 14] is reported as “sub-micromolar” and the “IC50 IMP-1” value [10, 14] is reported as “sub-micromolar”.

For NCCN[C@H]1CC[C@H](CC(=O)N[C@H]2Cc3cccc(C(=O)O)c3OB2O)CC1 [taniborbactam], the “IC50 VIM-2” value [11] is given as “sub-micromolar” and the “inhibition of the IMP family” value [12] is given as “weak inhibition”.

With O=C(Cc1ccccc1)N[C@@H]1C(=O)N2C(C(=O)O)=C(CS[C@H](Cc3ccccc3)C(=O)O)CS[C@H]12 [Compound 9] the “Fold reduction of MIC (meropenem)” value ([2]; test compound 32 μg/mL) was at least 64 fold, the “Fold reduction of MIC (meropenem)” value ([2]; test compound 64 μg/mL) was at least 64 fold and the “Fold reduction of MIC (meropenem)” value ([2]; test compound 128 μg/mL) was at least 64 fold. For the same compound, the “potency relative to diastereomer 10 against IMP-28” value ([9]; more potent than 10) was about 30 fold and the “potency relative to diastereomer 10 against IMP-1” value ([10]; more potent than 10) was “ca. 10 fold”.

With O=C(O)CSCC1=C(C(=O)O)N2C(=O)[C@@H](NC(=O)Cc3ccccc3)[C@H]2SC1 [Compound 13] the “decrease of activity against IMP-28 relative to 8” value [9] was “ca. 100 fold”, the IC50 [10] was over 100 µM and the “decrease of activity against IMP-1 relative to 8” value [10] was “ca. 100 fold”. For the same compound, the “meropenem MIC” value [3, 13] was 32 mg/L, the “Fold reduction of MIC (meropenem)” value ([4]; test compound 32 μg/mL) was 2 (2) fold and the “meropenem MIC” value ([4]; test compound 32 μg/mL) was 2 (2) μg/mL. The “Fold reduction of MIC (meropenem)” value ([4]; test compound 64 μg/mL) was 2 (2) fold, the “meropenem MIC” value ([4]; test compound 64 μg/mL) was 2 (2) μg/mL and the “Fold reduction of MIC (meropenem)” value ([1]; test compound 128 μg/mL) was 4 (4) fold. The “meropenem MIC” value ([1]; test compound 128 μg/mL) was 4 (4) μg/mL.

For CC1=C(C(=O)O)N2C(=O)[C@@H](NC(=O)Cc3ccccc3)[C@H]2SC1 [Compound 15], the “decrease of activity against IMP-28 relative to 8” value [9] was “ca. 100 fold”, the IC50 [8] was over 100 µM and the IC50 [10] was over 100 µM. For the same compound, the “decrease of activity against IMP-1 relative to 8” value [10] was “ca. 100 fold”, the “meropenem MIC” value [3, 13] was 32 mg/L and the “Fold reduction of MIC (meropenem)” value ([4]; test compound 32 μg/mL) was 2 (2) fold. The “meropenem MIC” value ([4]; test compound 32 μg/mL) was 2 (2) μg/mL, the “Fold reduction of MIC (meropenem)” value ([4]; test compound 64 μg/mL) was 2 (2) fold and the “meropenem MIC” value ([4]; test compound 64 μg/mL) was 2 (2) μg/mL.

Source: article PMC8273888 (Journal of Medicinal Chemistry, 2021)
